Laboratory results published in ChEMBL document CHEMBL4316635, “Synthesis, Structure Revision, and Cytotoxicity of Nocarbenzoxazole G” (J Nat Prod, 2019).

Key:
[1] = system: Hep 3B2; experiment: Cytotoxicity in human Hep3B cells assessed as reduction in cell viability incubated for 48 hrs by CCK8 assay; type: functional, cell-based
In short: (§1)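 Exponentially growing cells, routinely kept in DMEM or RPMI1640 (line-dependent) with 10% FBS, penicillin/streptomycin at 37 °C and 5% CO₂, were seeded at 1.0 × 10⁴ cells/well in triplicate. The next day they were treated at 1.25–20 μM for 48 h. CCK-8 reagent was then added for 1 h and absorbance read at 450 nm. Controls received medium with 0.5% (v/v) DMSO.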

[2] = system: HepG2; experiment: Cytotoxicity in human HepG2 cells assessed as reduction in cell viability incubated for 48 hrs by CCK8 assay; type: functional, cell-based; details: HepG2, 48 h; in short: as §1
[3] = system: T98G; experiment: Cytotoxicity in human T98G cells assessed as reduction in cell viability incubated for 48 hrs by CCK8 assay; type: cell-based; in short: as §1
[4] = system: MDA-MB-231; experiment: Cytotoxicity in human MDA-MB-231 cells assessed as reduction in cell viability incubated for 48 hrs by CCK8 assay; type: functional, cell-based; details: MDA-MB-231, 48 h; in short: as §1
[5] = system: MCF7; experiment: Cytotoxicity in human MCF7 cells assessed as reduction in cell viability incubated for 48 hrs by CCK8 assay; type: functional, cell-based; details: MCF7, 48 h; in short: as §1
[6] = system: HeLa; experiment: Cytotoxicity in human HeLa cells assessed as reduction in cell viability incubated for 48 hrs by CCK8 assay; type: functional, cell-based; in short: as §1

SMILES: OCc1ccc2oc(-c3ccc(O)cc3)nc2c1
- IC50 [1]: > 20 µM
- IC50 [2]: > 20 µM
- IC50 [3]: > 20 µM
- IC50 [4]: > 20 µM
- IC50 [5]: > 20 µM
- IC50 [6]: 4.7 µM

SMILES: COc1cc(O)ccc1-c1nc2cc(CO)ccc2o1
- IC50 [1]: > 20 µM
- IC50 [2]: > 20 µM
- IC50 [3]: > 20 µM
- IC50 [4]: > 20 µM
- IC50 [5]: > 20 µM
- IC50 [6]: 2.9 µM

SMILES: Cc1cc(-c2nc3cc(CO)ccc3o2)cc(C)c1N
- IC50 [1]: > 20 µM
- IC50 [2]: > 20 µM
- IC50 [3]: > 20 µM
- IC50 [4]: > 20 µM
- IC50 [5]: > 20 µM
- IC50 [6]: 19 µM

SMILES: COc1cc(-c2nc3cc(CO)ccc3o2)ccc1O
- IC50 [1]: > 20 µM
- IC50 [2]: > 20 µM
- IC50 [3]: > 20 µM
- IC50 [4]: > 20 µM
- IC50 [5]: > 20 µM
- IC50 [6]: 5.7 µM

SMILES: OCc1ccc2oc(-c3ccc(O)c(Cl)c3)nc2c1
- IC50 [1]: > 20 µM
- IC50 [2]: > 20 µM
- IC50 [3]: > 20 µM
- IC50 [4]: > 20 µM
- IC50 [5]: > 20 µM
- IC50 [6]: 11 µM

SMILES: OCc1ccc2oc(-c3ccc4[nH]ccc4c3)nc2c1
- IC50 [1]: > 20 µM
- IC50 [2]: > 20 µM
- IC50 [3]: > 20 µM
- IC50 [4]: > 20 µM
- IC50 [5]: > 20 µM
- IC50 [6]: 8.9 µM

SMILES: OCc1ccc2oc(-c3ccc4cc(O)ccc4c3)nc2c1
- IC50 [1]: > 20 µM
- IC50 [2]: > 20 µM
- IC50 [3]: > 20 µM
- IC50 [4]: > 20 µM
- IC50 [5]: > 20 µM
- IC50 [6]: 0.56 µM

SMILES: OCc1ccc2oc(-c3ccc(Cl)cc3)nc2c1
- IC50 [1]: > 20 µM
- IC50 [2]: > 20 µM
- IC50 [3]: > 20 µM
- IC50 [4]: > 20 µM
- IC50 [5]: > 20 µM
- IC50 [6]: 16 µM
